Here are results for six molecules from ChEMBL document CHEMBL1132709, “Novel cyclopropapyrroloindole derivative (AT-3510) bearing methoxycarbonyl and trifluoromethyl groups” (J Med Chem, 1999).

In brackets after ≈: the same amount, converted by molar mass.

The test system of assay [1] is Mus musculus. Description: In vivo antitumor activity (1 mg/Kg) is the measure of tumor growth inhibition of colon 26 murine […] cells. The format is functional. The method, boiled down:
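Colon 26 cells (10^6/mouse) inoculated sc into male CDF1 mice on day 0; drug given iv on day 7. Read-out is percentage tumor growth inhibition versus the untreated group.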

Another assay relates to HeLa. In words: Concentration required to inhibit the growth of HeLaS3 human uterine cervix carcinoma cells by 50%. The assay is classed as functional, cell-based.
The test system of assay [2] is Mus musculus. Description: In vivo antitumor activity (0.845 mg/kg) is the measure of tumor growth inhibition of human tumor xenograft DLD-1 (colon) implanted sc in mice. The assay is classed as functional. An outline of the steps: (§1)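 Tumor fragments (2–3 mm3) implanted sc into female BALB/cA Jcl-nu mice on day 0; single iv dose given once tumor volume reached about 100 mm3. Read-out is maximum tumor growth inhibition, as percentage versus untreated group.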
(In xenograft studies the graft and the host belong to different species.)

Assay [3] is described as follows: Ratio between max dose within 10% body weight loss and tumor growth inhibition. The format is functional. The method, boiled down:
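Ratio of maximum dose within 10% body weight loss to the dose giving 50% tumor growth inhibition, in sc Colon 26-bearing mice dosed iv.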

Assay [4] has as its system Mus musculus. Description: In vivo concentration required to inhibit the Colon 26 murine […] cell growth by 50%. The format is functional.
In assay [5] the test system is Mus musculus. In words: In vivo antitumor activity is the measure of tumor growth inhibition of Colon 26 murine […] cells. The format is functional. The method, boiled down:
(§2)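 Colon 26 cells (10^6/mouse) inoculated sc into male CDF1 mice on day 0; single iv dose on day 7. Tumor growth inhibition expressed as percentage versus untreated group.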

In assay [6] the test system is Mus musculus. Description: In vivo antitumor activity (0.845 mg/kg) is the measure of tumor growth inhibition of human tumor xenograft HCT116 (colon) implanted sc in mice. The assay is classed as functional. The method, boiled down:
as §1

Assay [7] has as its system Mus musculus. Description: In vivo antitumor activity (0.800 mg/kg) is the measure of tumor growth inhibition of human tumor xenograft NUGC-3 (stomach) implanted sc in mice. The assay is classed as functional. The method, boiled down:
as §1

In assay [8] the test system is Mus musculus. Description: In vivo antitumor activity (0.0884 mg/Kg) is the measure of tumor growth inhibition of colon 26 murine […] cells. The format is functional. An outline of the steps: as §2
Assay [9] deals with Mus musculus. In words: In vivo concentration required to inhibit the colon 26 murine […] cell growth by 50%. The assay is classed as functional.
The test system of assay [10] is Mus musculus. In words: In vivo antitumor activity (1 mg/kg) is the measure of tumor growth inhibition of human tumor xenograft HCT116 (colon) implanted sc in mice. The format is functional. The method, boiled down: (§3)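 Tumor fragments (2–3 mm3) implanted sc into female BALB/cA Jcl-nu mice on day 0. A single iv dose was given once tumor volume reached about 100 mm3. Read-out is percentage of maximum tumor growth inhibition versus the untreated group.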

For assay [11], the system named is Mus musculus. Description: In vivo antitumor activity (1 mg/kg) is the measure of tumor growth inhibition of human tumor xenograft WiDr (colon) implanted sc in mice. The format is functional. An outline of the steps:
as §3

For assay [12], the system named is Mus musculus. In words: In vivo antitumor activity (0.716 mg/kg) is the measure of tumor growth inhibition of human tumor xenograft NUGC-3 (stomach) implanted sc in mice. The format is functional. An outline of the steps:
as §3

Assay [13] has as its system Mus musculus. Description: In vivo antitumor activity (1 mg/kg) is the measure of tumor growth inhibition of human tumor xenograft DLD-1 (colon) implanted sc in mice. The assay is classed as functional. An outline of the steps: as §3
Assay [14] deals with Mus musculus. In words: In vivo antitumor activity (3.13 mg/kg) is the measure of tumor growth inhibition of human tumor xenograft WiDr (colon) implanted sc in mice. The assay is classed as functional. An outline of the steps:
as §1

Assay [15] relates to Mus musculus. Description: In vivo antitumor activity (3.13 mg/kg) is the measure of tumor growth inhibition of human tumor xenograft HCT116 (colon) implanted sc in mice. The format is functional. The method, boiled down: as §1
Assay [16] concerns Mus musculus. Description: In vivo antitumor activity (3.13 mg/kg) is the measure of tumor growth inhibition of human tumor xenograft DLD-1 (colon) implanted sc in mice. The assay is classed as functional. The method, boiled down: as §1
In assay [17] the test system is Mus musculus. In words: In vivo antitumor activity (3.13 mg/kg) is the measure of tumor growth inhibition of human tumor xenograft NUGC-3 (stomach) implanted sc in mice. The assay is classed as functional. The method, boiled down: as §1
The test system of assay [18] is Mus musculus. Description: In vivo antitumor activity (0.125 mg/Kg) is the measure of tumor growth inhibition in mice bearing S180 murine sarcoma cells. The format is functional, CCRF S-180.
In a further assay the test system is P338. Description: In vitro concentration required to inhibit the growth of […] murine leukemia cells by 50%. The assay is classed as functional, cell-based. Conditions: Mus musculus.
Assay [19] relates to Mus musculus. Description: In vivo antitumor activity (0.125 mg/Kg) is the measure of increase in life span of mice bearing P388 murine leukemia cells. The assay is classed as functional.

By TGI is commonly meant how far tumour growth fell short of that in controls. Lower therefore signals a weaker effect on the tumour. Usually IC50 stands for the concentration that gives 50% inhibition. Broadly, the ILS is how much longer treated animals lived than controls. Higher therefore signals a large benefit in survival.

In the assay with Mus musculus [1], `COC(=O)c1c(C(F)(F)F)[nH]c2c(O)cc3c(c12)[C@H](CCl)CN3C(=O)c1cc2cc(-c3cc4ccccc4o3)ccc2[nH]1` (racemic) gave a TGI of 84%. Also, the IC50 in the assay with HeLa came to 3.6 ng/mL (≈ 5.92 nM).

With `COC(=O)c1c(C(F)(F)F)[nH]c2c(OC(=O)N3CCN(C)CC3)cc3c(c12)[C@H](CCl)CN3C(=O)c1cc2cc(NC(=O)c3cc4ccccc4cn3)ccc2[nH]1`, the TGI came to 76% with Mus musculus [2], 93% in the assay with Mus musculus [5], 77% with Mus musculus [6] and 97% with Mus musculus [7]. For the same molecule, the Ratio in assay [3] is 6.1. In the assay on Mus musculus [4], this molecule yielded a TGI50 of 0.082 mg/kg.

Consider `Cc1c[nH]c2c1[C@@]13C[C@@H]1CN(C(=O)c1cc4cc(NC(=O)c5cc6ccccc6o5)ccc4[nH]1)C3=CC2=O` [ADOZELESIN], for which, in [3], the Ratio was determined as 2. The same molecule had a TGI in the assay on Mus musculus [8] of 79%. For the same molecule, the TGI50 with Mus musculus [9] is 0.0444 mg/kg. The molecule further displayed an IC50 in the assay on HeLa of 0.0364 ng/mL (≈ 0.0724 nM).

Turning to `COC(=O)c1c(C)[nH]c2c(OC(=O)N3CCN(C)CC3)cc3c(c12)[C@H](CBr)CN3C(=O)c1cc2cc(OC)c(OC)c(OC)c2[nH]1` [PIBROZELESIN], the TGI in the assay with Mus musculus [10] is reported as 73%; in the assay with Mus musculus [11], 59%; in the assay on Mus musculus [12], 91%; in the assay on Mus musculus [13], 65%. The Ratio in assay [3] was 3.4.

On to `COC(=O)c1c(C(F)(F)F)[nH]c2c(OC(=O)N3CCN(C)CC3)cc3c(c12)[C@H](CCl)CN3C(=O)c1cc2cc(NC(=O)c3cc4cccc(OC)c4o3)ccc2[nH]1`, for which the TGI in the assay on Mus musculus [14] is given as 86%; in the assay with Mus musculus [15], 90%; in the assay on Mus musculus [5], 95%; in the assay with Mus musculus [16] it was 83%; in the assay with Mus musculus [17], 100%. Also, the Ratio in assay [3] stood at 7.6. This molecule also showed a TGI50 with Mus musculus [4] of 0.265 mg/kg.

In turn, `Cc1c[nH]c2c1[C@@]13C[C@@H]1CN(C(=O)c1cc4cc(NC(=O)c5cc6ccccc6[nH]5)ccc4[nH]1)C3=CC2=O` (racemic) yielded a TGI with Mus musculus [18] of 86%. Further, the IC50 in the assay with P338 amounted to 0.028 ng/mL (≈ 0.0558 nM). Further, in the assay on Mus musculus [19], the ILS was 210%.
